# From ChEMBL document CHEMBL1139850, “Hypoxia-selective antitumor agents: norsesterterpene peroxides from the marine sponge Diacarnus levii preferentially suppress the growth of tumor cells under hypoxic conditions” (J Nat Prod, 2007)
# Activity calls are given as the source filed them. The rule behind the calls is not given here.
# Key:
# Homo sapiens [1] = organism: Homo sapiens; assay: Inhibition of hypoxia-induced HIF1 activation at 12. 7 uM
# Procedure, shortened: (§1)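 HIF-1 activity was read in transfected cells by a luciferase reporter after a 16 h compound exposure under hypoxia (1% O2:5% CO2:94% N2). Normoxic (5% CO2:95% air) and hypoxia-mimetic (10 µM 1,10-phenanthroline) conditions were run alongside.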
# T47D [2] = assay: Antiproliferative activity against T47D cells at 12. 7 uM; assay type: functional, Homo sapiens
# T47D [3] = assay: Antiproliferative activity against human T47D cells under normoxic condition; assay type: functional, cell-based
# Procedure, shortened: (§2)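 Human prostate (DU145, PC-3) and breast (MCF-7, MDA-MB-231, T47D) carcinoma cells were grown in DMEM/F12 with 10% FCS and Pen/Strep. They were seeded at 30,000 cells/well and left overnight. Compound was added with DMSO up to 0.6% final, and plates went 48 h at 37 °C, hypoxic (1% O2:5% CO2:94% N2) or normoxic (5% CO2:95% air). Read-out was neutral red, A540 corrected at 630 nm, in quadruplicate.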
# MDA-MB-231 [4] = assay: Antiproliferative activity against human MDA-MB-231 cells under hypoxic condition; assay type: functional, cell-based; procedure, shortened: as §2
# MCF7 [5] = assay: Antiproliferative activity against human MCF7 cells under normoxic condition; assay type: functional, cell-based; procedure, shortened: as §2
# MDA-MB-231 [6] = assay: Antiproliferative activity against human MDA-MB-231 cells under normoxic condition; assay type: functional, cell-based; procedure, shortened: as §2
# DU-145 [7] = assay: Antiproliferative activity against human DU145 cells under normoxic condition; assay type: functional, cell-based; procedure, shortened: as §2
# PC-3 [8] = assay: Antiproliferative activity against human PC3 cells under hypoxic condition; assay type: functional, cell-based; procedure, shortened: as §2
# T47D [9] = assay: Antiproliferative activity against human T47D cells under hypoxic condition; assay type: functional, cell-based; procedure, shortened: as §2
# MCF7 [10] = assay: Antiproliferative activity against human MCF7 cells under hypoxic condition; assay type: functional, cell-based; procedure, shortened: as §2
# PC-3 [11] = assay: Antiproliferative activity against human PC3 cells under normoxic condition; assay type: functional, cell-based; procedure, shortened: as §2
# DU-145 [12] = assay: Antiproliferative activity against human DU145 cells under hypoxic condition; assay type: functional, cell-based; procedure, shortened: as §2
# T47D [13] = assay: Antiproliferative activity against T47D cells at 1.27 uM; assay type: functional, cell-based; conditions: Homo sapiens
# T47D [14] = assay: Antiproliferative activity against T47D cells after 16 hrs at 12. 7 uM; assay type: functional, Homo sapiens
# Homo sapiens [15] = organism: Homo sapiens; assay: Inhibition of hypoxia induced HIF-1 activation at 1.27 uM; procedure, shortened: as §1
# MDA-MB-231 [16] = assay: Antiproliferative activity against human MDA-MB-231 cells at 0.3 uM; assay type: functional, cell-based; procedure, shortened: as §2
Compound,inhibition (Homo sapiens [1]) [%],Activity (T47D [2]),IC50 (T47D [3]) [µM],IC50 (MDA-MB-231 [4]) [µM],IC50 (MCF7 [5]) [µM],IC50 (MDA-MB-231 [6]) [µM],IC50 (DU-145 [7]) [µM],IC50 (PC-3 [8]) [µM],IC50 (T47D [9]) [µM],IC50 (MCF7 [10]) [µM],IC50 (PC-3 [11]) [µM],IC50 (DU-145 [12]) [µM],Activity (T47D [13]),Activity (T47D [14]) [%],Activity (Homo sapiens [15]),Activity (MDA-MB-231 [16])
COC(=O)[C@@H](C)[C@H]1CC[C@](C)(CCC/C(C)=C/CC2C(C)=CCCC2(C)C)OO1 (relative stereo) [DIACARNOXIDE D],< 30,<=30%,,,,,,,,,,,,,,
C=C1CCCC(C)(C)C1CCC(C)CCC[C@@]1(C)CC[C@H]([C@H](C)C(=O)OC)OO1 (relative stereo) [DIACARNOXIDE A],< 30,<=30%,14.7,17.8,> 30,17.8,> 30,> 30,26.9,> 30,> 30,> 30,,,,
C=C1CCCC(C)(C)C1CCC(C)CCC[C@@]1(C)CC[C@H]([C@H](C)C(=O)O)OO1 (relative stereo) [DIACARNOXIDE B],95,,5.6,5.6,13.8,13.3,6.6,12.9,6,6.6,16.7,5.3,inactive,97,inactive,Active
COC(=O)[C@@H](C)[C@H]1CC[C@](C)(CCCC(C)CCC2=C(C)CCCC2(C)C)OO1 (relative stereo) [DIACARNOXIDE C],< 30,<=30%,,,,,,,,,,,,,,
